The conditions of series [1]: adult; well-stirred model, fu 0.004, QH 21 ml/min/kg; ref Yanni et al. [8]; cited from earlier work.
Series [2] can be described thus: Micafungin serum fraction unbound by equilibrium dialysis. The class given is in vitro ADME. Conditions: human, pH 7.4. In a few lines:
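Serum from neonates (23–40 wk gestation, postnatal 1–52 days, 0.6–3.5 kg; n=6) or adults (n=6) spiked with 10 μM test compound. Dialysed against an equal volume of 100 mM sodium phosphate, pH 7.4, for 4.5 hr at 37°C with 100 rpm shaking. Both sides quantified by HPLC-fluorescence (ex 273/em 464 nm) with diclofenac internal standard and matrix-matched calibration. fu = buffer/serum concentration.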
(In general: In equilibrium dialysis only unbound substance equilibrates across the membrane.)

For series [3] the following is noted: cited from earlier work.
The test system of series [4] is sandwich-cultured human hepatocytes. To be noted: cited from earlier work.
The conditions of series [5]: cited from earlier work. This is another data set of the same source.
Setting [6] is: human adult, ref Yanni et al. [8].

Data on 2 molecules can be found in publication PMC3080470 (Biopharmaceutics & drug disposition, 2011).

Like-named read-outs stand apart in the source and are kept apart here. Marks after values point to notes of the source that are not given here. Numbered stars: 1 amine (or outer) side, 2 acyl side, 3 side chain; on linkers, the order of the positions; unused ones are H or OH. Bridge positions count the residues as written; N and C are the ends. Square brackets hold non-standard residues; d marks the D form. Peptide text beside a SMILES is read from it. * marks the point of attachment. hTyr(3S-OH,4S-OH,3'-OSO3H) = N[C@H](C(=O)O)[C@H](O)[C@@H](O)c1ccc(O)c(OS(=O)(=O)O)c1; Orn(4R-OH,5R-OH) = O=C([C@H](C[C@@H](O)[C@@H](O)N[*:3])N[*:1])[*:2]; Pro(3S-OH,4S-Me) = C[C@H]1CN[C@H](C(=O)O)[C@H]1O; X1 = CCCCCOc1ccc(-c2cc(-c3ccc(C(=O)*)cc3)no2)cc1; Gln(3R-OH) = NC(=O)C[C@@H](O)[C@H](N)C(=O)O; Hyp = O=C(O)[C@@H]1C[C@@H](O)CN1

For `CCCCCOc1ccc(-c2cc(-c3ccc(C(=O)N[C@H]4C[C@@H](O)[C@@H](O)NC(=O)[C@@H]5[C@@H](O)[C@@H](C)CN5C(=O)[C@H]([C@H](O)CC(N)=O)NC(=O)[C@H]([C@H](O)[C@@H](O)c5ccc(O)c(OS(=O)(=O)O)c5)NC(=O)[C@@H]5C[C@@H](O)CN5C(=O)[C@H]([C@@H](C)O)NC4=O)cc3)no2)cc1` [Micafungin] (X1-[Orn(4R-OH,5R-OH)]T[Hyp][hTyr(3S-OH,4S-OH,3'-OSO3H)][Gln(3R-OH)][Pro(3S-OH,4S-Me)]; lactam 1-C), in series [1], the “Calculated Biliary Cl” value was 0.101 ± 0.062 mL/min/kg and the “Calculated Plasma Cl” value is 0.175 ± 0.012 mL/min/kg. Further, the fraction unbound (in general, free concentration divided by total concentration) at 4.5 hr, 10 μM in series [2] (serum from adults) was 0.004. Moreover, the fraction unbound at 4.5 hr, 10 μM in series [2] (serum from neonates) is 0.033. Further, the plasma protein binding in series [3] (in humans and animals) was above 99%. Moreover, the “binding to plasma proteins” value in series [3] (stated in abstract, no reference given) is recorded as above 99.5%. For the same molecule, the “Intrinsic Biliary Cl” value in series [4] (adult, sandwich-cultured human hepatocytes, B-CLEAR, ref Yanni et al. [8]) was 14 ± 9 µL/min/mg. For the same molecule, the “Intrinsic Accumulation Cl” value in series [4] (adult, sandwich-cultured human hepatocytes, ref Yanni et al. [8]) is 24 ± 2 µL/min/mg. Further, the “In vitro intrinsic accumulation Cl” value in series [4] (sandwich-cultured human hepatocytes from adult liver donors, no albumin) is 23.5 ± 1.6 µL/min/mg. For the same molecule, in series [5] (setting [6]), the “Observed Biliary Cl” value is 0.160 mL/min/kg and the “Observed Plasma Cl” value was 0.229 mL/min/kg. For the same molecule, in series [5] (human neonate, ref Heresi et al. [5]), the “Observed Plasma Cl” value was 0.622 ^# ml/min/kg. In addition, the “share of plasma clearance that occurs via biliary elimination of the parent drug” value in series [5] (pharmacokinetic studies with 14C-micafungin) is listed as “approximately 90%”.

As to Caspofungin, the “unbound fraction in blood” value in series [3] is “about 3.5%”. In series [5] (human), the “clearance in neonates (< 3 months) compared to older children (2-11y)” value is reported as “significantly lower”.
